One block for each compound: values may come before it. Activity calls are given as the source filed them. The calls are words filed in the database; no cut-off is given here.
Legend:
Meriones unguiculatus [1] = experiment: Inhibition of GR73632-induced foot tapping in orally dosed Mongolian gerbil after 1 hr; assay type: functional; conditions: po, read-out: ID50 (the source's name)
How it was run: (§1)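 GR73632 (3 pmol/5 μL) injected icv into the lateral ventricle of Mongolian gerbils; after 1 min recovery, hind foot tapping timed for 3 min (max 180 s). Oral compound or vehicle (10 mL/kg) given 1, 4, 8 or 24 h beforehand, at least seven animals per group.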

Substance-P receptor = Substance-P receptor (Homo sapiens, UniProt P25103); experiment: Displacement of [3H]SP from human NK1 receptor expressed in CHO cells by liquid scintillation counting; assay type: cell-based
Meriones unguiculatus [2] = experiment: Inhibition of GR73632-induced foot tapping in orally dosed Mongolian gerbil after 4 hrs; assay type: functional; conditions: po, read-out: ID50 (the source's name); how it was run: as §1
[3] = target: Sigma non-opioid intracellular receptor 1 (Homo sapiens, UniProt Q99720); experiment: Binding affinity to sigma 1 receptor
[4] = Binding affinity to calcium channel L type dihydropyridine binding site
Meriones unguiculatus [5] = experiment: Inhibition of GR73632-induced foot tapping in orally dosed Mongolian gerbil after 24 hrs; assay type: functional; conditions: po, read-out: ID50 (the source's name); how it was run: as §1
[6] = Half life in mouse at 2 mg/kg, po; assay type: ADME, organism-based; design: dose 2 mg/kg, route oral; conditions: in vivo
How it was run: (§2)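 Mice given 1 mg/kg iv and 2 mg/kg po using a composite design, three animals per time point (n = 21 per arm). Blood collected at nominal times, plasma prepared by centrifugation and analysed by protein precipitation plus HPLC-MS/MS; parameters derived from plasma concentrations.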

Rattus norvegicus = experiment: Volume of distribution at steady state in rat at 1 mg/kg, iv and po; assay type: ADME, organism-based; design: dose 1 mg/kg, route oral; conditions: in vivo
How it was run: (§3)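 Rats (n = 6) were dosed at 1 mg/kg iv bolus and po by gavage. Serial blood sampling; plasma obtained by centrifugation, then protein precipitation and HPLC-MS/MS quantitation. PK parameters calculated from plasma concentrations.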

[7] = Binding affinity to sodium channel site 2
[8] = Binding affinity to calcium channel L type benzodiazepine binding site
[9] = Plasma clearance in dog at 0.5 mg/kg, iv; assay type: ADME, organism-based, Canis lupus familiaris; design: dose 0.5 mg/kg, route intravenous
How it was run: (§4)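 Dog (n = 6), cynomolgus monkey (n = 3) and marmoset (n = 3) received an iv bolus at 0.5 mg/kg and po gavage at 1 mg/kg. Serial blood samples taken, spun to plasma, and assayed after protein precipitation by HPLC-MS/MS; parameters derived from plasma concentrations.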

[10] = Volume of distribution at steady state in dog at 0.5 mg/kg, iv; assay type: ADME, organism-based, Canis lupus familiaris; design: dose 0.5 mg/kg, route intravenous; conditions: in vivo, read-out: Vdss; how it was run: as §4
[11] = Plasma clearance in mouse at 2 mg/kg, po; assay type: ADME, organism-based; design: dose 2 mg/kg, route oral
[12] = Half life in dog at 0.5 mg/kg, iv; assay type: ADME, organism-based, Canis lupus familiaris; design: dose 0.5 mg/kg, route intravenous; conditions: in vivo; how it was run: as §4
[13] = Bioavailability in cynomolgus monkey at 1 mg/kg, iv; assay type: ADME, organism-based, Macaca fascicularis; conditions: in vivo
[14] = Volume of distribution at steady state in marmoset at 1 mg/kg, iv; assay type: ADME, organism-based, Callithrix jacchus; design: dose 1 mg/kg, route intravenous; conditions: in vivo, read-out: Vdss
[15] = Half life in rat at 1 mg/kg, iv and po; assay type: ADME, organism-based; design: dose 1 mg/kg, route oral; conditions: in vivo; how it was run: as §3
[16] = Plasma clearance in marmoset at 1 mg/kg, iv; assay type: ADME, organism-based, Callithrix jacchus; design: dose 1 mg/kg, route intravenous
[17] = Plasma clearance in cynomolgus monkey at 1 mg/kg, iv; assay type: ADME, organism-based, Macaca fascicularis; design: dose 1 mg/kg, route intravenous
[18] = Oral bioavailability in rat at 1 mg/kg; assay type: ADME, organism-based; conditions: in vivo; how it was run: as §3
[19] = Bioavailability in marmoset at 1 mg/kg, iv; assay type: ADME, organism-based, Callithrix jacchus; conditions: in vivo
[20] = Oral bioavailability in mouse at 2 mg/kg; assay type: ADME, organism-based; conditions: in vivo; how it was run: as §2
Meriones unguiculatus [21] = experiment: Antidepressant activity against Mongolian gerbil assessed as increase in social interaction time at 0.3 to 1 mg/kg, po; assay type: functional, organism-based
How it was run: (§5)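 Pairs of unfamiliar male Mongolian gerbils (50-70 g), matched for treatment, placed in arena centre; active social interaction (sniffing, following, partner grooming, wrestling) scored for 5 min. Dosing 1 h before test, po at 0.1, 0.3 and 1.0 mg/kg (10 mL/kg), randomized, 10 animals per group. One-way ANOVA with Dunnett's test or paired t test versus vehicle.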

[22] = Volume of distribution at steady state in cynomolgus monkey at 1 mg/kg, iv; assay type: ADME, organism-based, Macaca fascicularis; design: dose 1 mg/kg, route intravenous; conditions: in vivo, read-out: Vdss
Meriones unguiculatus [23] = experiment: Inhibition of GR73632-induced foot tapping in orally dosed Mongolian gerbil after 8 hrs; assay type: functional; conditions: po, read-out: ID50 (the source's name); how it was run: as §1
Meriones unguiculatus [24] = experiment: Toxicity in Mongolian gerbil assessed as locomotor activity at 1 mg/kg, po; assay type: functional, organism-based; design: dose 1 mg/kg
How it was run: (§6)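 Gerbil social interaction arena, po dosing 1 h pretest (0.1, 0.3, 1.0 mg/kg; 10 mL/kg; 10 per group). Abnormal behaviours noted during the 5 min session; sedation checked as locomotor activity scored by line crossing. Compared with vehicle by one-way ANOVA plus Dunnett's test or paired t test.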

Meriones unguiculatus [25] = experiment: Toxicity in Mongolian gerbil assessed as abnormal behavior at 0.3 to 1 mg/kg, po; assay type: organism-based; design: dose 0.3-1 mg/kg, route oral; conditions: in vivo; how it was run: as §6
[26] = Half life in marmoset at 1 mg/kg, iv; assay type: ADME, organism-based, Callithrix jacchus; design: dose 1 mg/kg, route intravenous; conditions: in vivo
Meriones unguiculatus [27] = experiment: Antidepressant activity against po dosed Mongolian gerbil assessed as increase in social interaction time; assay type: functional, organism-based; how it was run: as §5
[28] = Half life […] cynomolgus monkey at 1 mg/kg, iv; assay type: ADME, organism-based, Macaca fascicularis; design: dose 1 mg/kg, route intravenous; conditions: in vivo
Meriones unguiculatus [29] = experiment: Inhibition of GR73632-induced foot tapping in sc dosed Mongolian gerbil after 1 hr; assay type: functional; conditions: read-out: ID50 (the source's name)
How it was run: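 Gerbil foot tapping model: icv GR73632 3 pmol/5 μL into the lateral ventricle, tapping recorded for 3 min after 1 min recovery. Compound given sc 1 h before agonist, seven animals per group.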

Meriones unguiculatus [30] = experiment: Antidepressant activity against po dosed Mongolian gerbil assessed as increase in social interaction time at 1 mg/kg, po (Rbv = 19+/-1.2seconds); assay type: functional; how it was run: as §5
[31] = Bioavailability in dog at 0.5 mg/kg, iv; assay type: ADME, organism-based, Canis lupus familiaris; conditions: in vivo; how it was run: as §4
Mus musculus = experiment: Volume of distribution at steady state in mouse at 2 mg/kg, po; assay type: ADME, organism-based; design: dose 2 mg/kg, route oral; conditions: in vivo

Chain of Substance-P receptor (P25103 whole entry): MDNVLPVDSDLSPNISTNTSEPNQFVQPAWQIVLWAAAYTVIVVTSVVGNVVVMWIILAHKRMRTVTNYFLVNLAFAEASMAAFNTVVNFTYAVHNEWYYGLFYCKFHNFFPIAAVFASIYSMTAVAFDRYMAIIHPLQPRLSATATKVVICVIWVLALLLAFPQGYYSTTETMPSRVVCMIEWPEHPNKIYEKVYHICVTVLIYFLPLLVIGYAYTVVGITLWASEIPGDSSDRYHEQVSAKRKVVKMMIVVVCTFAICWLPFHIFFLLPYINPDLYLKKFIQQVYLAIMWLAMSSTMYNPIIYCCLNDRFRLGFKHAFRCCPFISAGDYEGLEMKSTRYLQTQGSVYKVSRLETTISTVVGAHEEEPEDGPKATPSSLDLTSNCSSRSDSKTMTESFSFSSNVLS
Chain of Sigma non-opioid intracellular receptor 1 (Q99720 whole entry): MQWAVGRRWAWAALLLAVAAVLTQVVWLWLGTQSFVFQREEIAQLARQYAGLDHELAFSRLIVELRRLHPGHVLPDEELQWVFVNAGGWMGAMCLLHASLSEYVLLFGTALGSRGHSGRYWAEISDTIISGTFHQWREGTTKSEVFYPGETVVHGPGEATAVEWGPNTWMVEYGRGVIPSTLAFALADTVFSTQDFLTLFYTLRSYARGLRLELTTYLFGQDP

Ki (Substance-P receptor): 0.0794 nM
Structure (SMILES): Cc1cc(F)ccc1[C@H]1C[C@@H](N(C)C)CCN1C(=O)N(C)Cc1cc(C(F)(F)F)cc(C(F)(F)F)c1
ED50 (Meriones unguiculatus [1]): 0.26 mg/kg

Ki (Substance-P receptor): 0.24 nM
Structure (SMILES): Cc1cc(F)ccc1[C@H]1C[C@@H](N(C)C)CCN1C(=O)N(C)[C@H](C)c1cc(C(F)(F)F)cc(C(F)(F)F)c1
ED50 (Meriones unguiculatus [1]): 0.9 mg/kg

Ki (Substance-P receptor): 0.933 nM
Structure (SMILES): Cc1cc(F)ccc1[C@H]1C[C@H](N(C)C)CCN1C(=O)N(C)[C@H](C)c1cc(C(F)(F)F)cc(C(F)(F)F)c1

Ki (Substance-P receptor): 0.0813 nM
Structure (SMILES): Cc1cc(F)ccc1[C@H]1C[C@@H](N2CCC2)CCN1C(=O)N(C)Cc1cc(C(F)(F)F)cc(C(F)(F)F)c1
ED50 (Meriones unguiculatus [2]): 0.13 mg/kg

Ki (Substance-P receptor): 0.178 nM
Structure (SMILES): Cc1cc(F)ccc1[C@H]1C[C@@H](N2CCC2)CCN1C(=O)N(C)[C@H](C)c1cc(C(F)(F)F)cc(C(F)(F)F)c1

Ki (Substance-P receptor): 0.646 nM
Structure (SMILES): Cc1cc(F)ccc1[C@H]1C[C@H](N2CCC2)CCN1C(=O)N(C)[C@H](C)c1cc(C(F)(F)F)cc(C(F)(F)F)c1

Ki (Substance-P receptor): 0.275 nM
Structure (SMILES): Cc1cc(F)ccc1[C@H]1C[C@@H](N2CCCC2)CCN1C(=O)N(C)Cc1cc(C(F)(F)F)cc(C(F)(F)F)c1
ED50 (Meriones unguiculatus [1]): 0.3 mg/kg

Ki (Substance-P receptor): 0.141 nM
Structure (SMILES): Cc1cc(F)ccc1[C@H]1C[C@@H](N2CCCC2)CCN1C(=O)N(C)[C@H](C)c1cc(C(F)(F)F)cc(C(F)(F)F)c1
ED50 (Meriones unguiculatus [1]): 0.92 mg/kg

Ki (Substance-P receptor): 0.2 nM
Structure (SMILES): Cc1cc(F)ccc1[C@H]1C[C@H](N2CCCC2)CCN1C(=O)N(C)[C@H](C)c1cc(C(F)(F)F)cc(C(F)(F)F)c1
ED50 (Meriones unguiculatus [2]): > 1 mg/kg

Ki (Substance-P receptor): 0.117 nM
Structure (SMILES): CC(=O)N1CCN([C@H]2CCN(C(=O)N(C)Cc3cc(C(F)(F)F)cc(C(F)(F)F)c3)[C@@H](c3ccc(F)cc3C)C2)CC1
ED50 (Meriones unguiculatus [1]): 0.09 mg/kg

Structure (SMILES): CC(=O)N1CCN([C@@H]2CCN(C(=O)N(C)[C@H](C)c3cc(C(F)(F)F)cc(C(F)(F)F)c3)[C@@H](c3ccc(F)cc3C)C2)CC1
ED50 (Meriones unguiculatus [1]): > 0.3 mg/kg

Ki (Substance-P receptor): 0.2 nM
Structure (SMILES): CN[C@H]1CCN(C(=O)N(C)Cc2cc(C(F)(F)F)cc(C(F)(F)F)c2)[C@@H](c2ccc(F)cc2C)C1

Ki (Substance-P receptor): 0.324 nM
Structure (SMILES): Cc1cc(F)ccc1[C@H]1C[C@@H](NC2CC2)CCN1C(=O)N(C)[C@H](C)c1cc(C(F)(F)F)cc(C(F)(F)F)c1
ED50 (Meriones unguiculatus [2]): 0.39 mg/kg

Ki (Substance-P receptor): 0.17 nM
Structure (SMILES): Cc1cc(F)ccc1[C@H]1C[C@@H](NC2CCC2)CCN1C(=O)N(C)[C@H](C)c1cc(C(F)(F)F)cc(C(F)(F)F)c1

Ki (Substance-P receptor): 0.209 nM
Structure (SMILES): COCCN[C@H]1CCN(C(=O)N(C)[C@H](C)c2cc(C(F)(F)F)cc(C(F)(F)F)c2)[C@@H](c2ccc(F)cc2C)C1

Ki [3]: 2980 nM
Ki [4]: 6580 nM
half-life [6]: 1.1 h
Vdss (Rattus norvegicus): 3.2 L/kg
Ki [7]: 4220 nM
Ki [8]: 8780 nM
clearance [9]: 10 mL/min/kg
Vd [10]: 1.9 L/kg
CL/F [11]: 120 mL/min/kg
half-life [12]: 4.5 h
bioavailability [13]: 8%
Vd [14]: 3.1 L/kg
half-life [15]: 1.8 h
clearance [16]: 29 mL/min/kg
clearance [17]: 26 mL/min/kg
bioavailability [18]: 8%
bioavailability [19]: 14%
bioavailability [20]: 21%
Vd [22]: 3 L/kg
half-life [26]: 1.7 h
half-life [28]: 2.1 h
bioavailability [31]: 34%
Vdss (Mus musculus): 4 L/kg
Structure (SMILES): CC(=O)N1CCN([C@H]2CCN(C(=O)N(C)[C@H](C)c3cc(C(F)(F)F)cc(C(F)(F)F)c3)[C@@H](c3ccc(F)cc3C)C2)CC1 [CASOPITANT]
ED50 (Meriones unguiculatus [5]): 1.1 mg/kg
Activity (Meriones unguiculatus [21]): Active
ED50 (Meriones unguiculatus [1]): 0.08 mg/kg
ED50 (Meriones unguiculatus [23]): 0.19 mg/kg
Activity (Meriones unguiculatus [24]): Not toxic
Activity (Meriones unguiculatus [25]): Non-toxic
Activity (Meriones unguiculatus [27]): Dose-dependent effect
ED50 (Meriones unguiculatus [29]): 0.05 mg/kg
Time (Meriones unguiculatus [30]): 36.6 s

Structure (SMILES): Cc1cc(F)ccc1[C@H]1CNCCN1C(=O)N(C)[C@H](C)c1cc(C(F)(F)F)cc(C(F)(F)F)c1 [VESTIPITANT]
ED50 (Meriones unguiculatus [1]): 0.014 mg/kg
